Reference: ChEMBL document CHEMBL1154802, “Antiestrogenic constituents of the Thai medicinal plants Capparis flavicans and Vitex glabrata” (2009)
Active and inactive are the calls of the source. The rule behind the calls is not given here.

Tests used:
T47D [1] = experiment: Stimulation of human T47D cell proliferation up to 100 uM after 96 hrs by alamar blue assay relative to estradiol; format: functional, cell-based
Procedure, shortened: (§1)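 Compounds were given alone at 0.1, 1, 10 and 100 µM, and stimulation of proliferation was compared with estradiol at 1–100 pM. Cell proliferation assay as in an earlier report.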

T47D [2] = experiment: Antiestrogenic activity in human T47D cells assessed as drug level causing inhibition of 100 pM E2-enhanced cell proliferation to level equivalent to 1 pM E2 after 96 hrs by alamar blue assay; format: functional
Procedure, shortened: (§2)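 Cells seeded at 1 × 10^4 per well in phenol red-free RPMI with 5% DCC-treated FBS. E2 was added from a 20 nM solution to give 100 pM and preincubated 1 h at 37 °C, 5% CO2. Compounds were then added at 0.1, 1, 10 and 100 µM for 96 h, with serially diluted tamoxifen as positive control. Antagonism was judged from cell populations. iEqE values were obtained by linear regression over four concentrations.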

MCF7 [3] = experiment: Antiestrogenic activity in human MCF7 cells assessed as drug level causing inhibition of 100 pM E2-enhanced cell proliferation to level equivalent to 10 pM E2 after 96 hrs by alamar blue assay; format: functional; procedure, shortened: as §2
T47D [4] = experiment: Antiestrogenic activity in human T47D cells assessed as inhibition of E2-enhanced cell proliferation at 0.1 to 100 uM after 96 hrs by alamar blue assay; format: functional; procedure, shortened: as §2
MCF7 [5] = experiment: Antiestrogenic activity in human MCF7 cells assessed as drug level causing inhibition of 100 pM E2-enhanced cell proliferation to level equivalent to 50 pM E2 after 96 hrs by alamar blue assay; format: functional; procedure, shortened: as §2
MCF7 [6] = experiment: Stimulation of human MCF7 cell proliferation up to 100 uM after 96 hrs by alamar blue assay relative to estradiol; format: functional, cell-based; procedure, shortened: as §1
MCF7 [7] = experiment: Antiestrogenic activity in human MCF7 cells assessed as drug level causing inhibition of 100 pM E2-enhanced cell proliferation to level equivalent to 1 pM E2 after 96 hrs by alamar blue assay; format: functional; procedure, shortened: as §2
T47D [8] = experiment: Antiestrogenic activity in human T47D cells assessed as drug level causing inhibition of 100 pM E2-enhanced cell proliferation to level equivalent to 50 pM E2 after 96 hrs by alamar blue assay; format: functional; procedure, shortened: as §2
T47D [9] = experiment: Antiestrogenic activity in human T47D cells assessed as drug level causing inhibition of 100 pM E2-enhanced cell proliferation to level equivalent to 10 pM E2 after 96 hrs by alamar blue assay; format: functional; procedure, shortened: as §2
MCF7 [10] = experiment: Antiestrogenic activity in human MCF7 cells assessed as inhibition of E2-enhanced cell proliferation at 0.1 to 100 uM after 96 hrs by alamar blue assay; format: functional; procedure, shortened: as §2

Compound | Activity (T47D [1]) | Activity (T47D [2]) [µM] | Activity (MCF7 [3]) [µM] | inhibition (INH) (T47D [4]) [%] | Activity (MCF7 [5]) [µM] | Activity (MCF7 [6]) | Activity (MCF7 [7]) [µM] | Activity (T47D [8]) [µM] | Activity (T47D [9]) [µM] | inhibition (INH) (MCF7 [10]) [%]
COc1cc(/C=C/CO)ccc1O[C@@H]1O[C@H](COC(=O)/C=C/c2ccc(O)c(O)c2)[C@@H](O)[C@H](O)[C@H]1O [KHAINAOSIDE C] | inactive | >100 | 4 | >90 | 4 | inactive | 5 | <0.1 | <0.1 | 
Nc1ncnc2c1ncn2[C@@H]1O[C@H](CO)[C@@H](O)[C@H]1O [ADENOSINE] | inactive | >100 | <0.1 |  | <0.1 | inactive | >100 | 2 | 69 | >90
COc1cc(O[C@@H]2O[C@H](CO)[C@@H](O)[C@H](O)[C@H]2O)cc(OC)c1O [KOABURASIDE] | inactive | 70 | <0.1 |  | <0.1 | inactive | >100 | 2 | 37 | >90
CCCc1ccc(O[C@@H]2O[C@H](CO)[C@@H](O)[C@H](O)[C@H]2O)c(OC)c1 | inactive | >100 | <0.1 | >50 | <0.1 | inactive | 0.4 | <0.1 | >100 | 
O=c1cc(-c2ccc(O)cc2)oc2cc(O[C@@H]3O[C@H](CO)[C@@H](O)[C@H](O)[C@H]3O)cc(O)c12 [APIGETRIN] | inactive | 2 | <0.1 |  | <0.1 | inactive | >100 | <0.1 | <0.1 | >90
COc1cc([C@H]2OC[C@H]3[C@@H]2CO[C@@H]3c2cc(OC)c(O)c(OC)c2)ccc1O[C@@H]1O[C@H](CO)[C@@H](O)[C@H](O)[C@H]1O [ISOEUCOMMIN A] | inactive | >100 | <0.1 | >90 | <0.1 | inactive | <0.1 | <0.1 | <0.1 | 
COc1cc([C@H](O[C@@H]2O[C@H](CO)[C@@H](O)[C@H](O)[C@H]2O)[C@@H](CO)Oc2c(OC)cc(/C=C/CO)cc2OC)ccc1O | inactive | >100 | 6 | >50 | <0.1 | inactive | >100 | <0.1 | >100 | 
COc1cc([C@H]2OC[C@H]3[C@@H]2CO[C@@H]3c2cc(OC)c(O[C@@H]3O[C@H](CO)[C@@H](O)[C@H](O)[C@H]3O)c(OC)c2)cc(OC)c1O | inactive | >100 | <0.1 |  | <0.1 | inactive | <0.1 | <0.1 | 19 | 
COc1cc([C@H]2OC[C@H]3[C@@H]2CO[C@@H]3c2ccc(O[C@@H]3O[C@H](CO)[C@@H](O)[C@H](O)[C@H]3O)c(OC)c2)ccc1O | inactive | >100 | <0.1 | >90 | <0.1 | inactive | <0.1 | <0.1 | <0.1 | 
COc1cc([C@H]2OC[C@H]3[C@@H]2CO[C@@H]3c2cc(OC)c(O[C@@H]3O[C@H](CO)[C@@H](O)[C@H](O)[C@H]3O)c(OC)c2)ccc1O | inactive | >100 | <0.1 |  | <0.1 | inactive | >100 | <0.1 | 2 | >90
COc1cc(O)ccc1O[C@@H]1O[C@H](CO[C@@H]2OC[C@@H](O)[C@H](O)[C@H]2O)[C@@H](O)[C@H](O)[C@H]1O [CAPPAROSIDE A] | inactive | >100 | 0.3 | >50 | <0.1 | inactive | >100 | <0.1 | >100 | 
COc1cc(/C=C/C(=O)O[C@H]2C[C@@H]3C(C(=O)O)=CO[C@@H](O[C@@H]4O[C@H](CO)[C@@H](O)[C@H](O)[C@H]4O)[C@@H]3[C@@H]2C)ccc1O [KHAINAOSIDE B] | inactive | >100 | <0.1 | >90 | <0.1 | inactive | >100 | <0.1 | <0.1 | >90
COc1cc(O[C@@H]2O[C@H](CO)[C@@H](O)[C@H](O)[C@H]2O)ccc1O [TACHIOSIDE] | inactive | >100 | 0.2 |  | <0.1 | inactive | >100 | <0.1 | 10 | 
